The text below walks through data of ChEMBL document CHEMBL1149043, “Antiplatelet constituents of formosan Rubia akane” (1994).

In assay [1] the test system is Platelet. Put plainly: Inhibition of arachidonic acid-induced platelet aggregation in rabbit platelet assessed as aggregation at 300 uM treated 3 mins before arachidonic acid challenge by turbidimetric method. Further details: scale not given: the % may be the effect or the level left. Format: functional, Oryctolagus cuniculus. The method, boiled down: (§1)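 Washed rabbit platelets (EDTA PRP, 4.5×10^8/ml, Tyrode's with 0.35% BSA) were preincubated 3 min at 37° with agent at 300 μM or 0.5% DMSO control. Percent aggregation was read turbidimetrically and reported as mean±SEM (n) with significance versus control.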

The subject of assay [2] is Platelet. Nature of the assay: Antiplatelet activity against rabbit platelet assessed as inhibition of collagen-induced platelet aggregation treated 3 mins before collagen challenge by turbidimetric method. It counts as functional, cell-based. The conditions noted are these: Oryctolagus cuniculus.
The subject of assay [3] is Platelet. Put plainly: Inhibition of collagen-induced platelet aggregation in rabbit platelet assessed as aggregation at 300 uM treated 3 mins before collagen challenge by turbidimetric method. It counts as functional, Oryctolagus cuniculus. In short, it runs like this:
as §1

Assay [4] has as its system Platelet. Nature of the assay: Inhibition of thrombin-induced platelet aggregation in rabbit platelet assessed as aggregation at 300 uM treated 3 mins before thrombin challenge by turbidimetric method. Format: functional, Oryctolagus cuniculus. The method, boiled down:
as §1

The test system of assay [5] is Platelet. Put plainly: Inhibition of platelet activating factor-induced platelet aggregation in rabbit platelet assessed as aggregation at 300 uM treated 3 mins before platelet activating factor challenge by turbidimetric method. Format: functional, Oryctolagus cuniculus. The method, boiled down: as §1
Assay [6] concerns Platelet. Put plainly: Antiplatelet activity against rabbit platelet assessed as inhibition of arachidonic acid-induced platelet aggregation treated 3 mins before arachidonic acid challenge by turbidimetric method. It counts as functional, cell-based. Conditions: Oryctolagus cuniculus.
Assay [7] concerns Platelet. Put plainly: Inhibition of platelet activating factor-induced platelet aggregation in rabbit platelet assessed as aggregation at 50 uM treated 3 mins before platelet activating factor challenge by turbidimetric method. More on the design: scale not given: the % may be the effect or the level left. Format: functional, Oryctolagus cuniculus. The method, boiled down: (§2)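 Rabbit platelets, washed from EDTA PRP and suspended at 4.5×10^8/ml in Tyrode's/0.35% BSA, were preincubated 3 min at 37° with agent at 50 μM, with 0.5% DMSO as control. Turbidimetric percent aggregation is given as mean±SEM (n).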

For assay [8], the system named is Platelet. Put plainly: Inhibition of arachidonic acid-induced platelet aggregation in rabbit platelet assessed as aggregation at 50 uM treated 3 mins before arachidonic acid challenge by turbidimetric method. Further details: scale not given: the % may be the effect or the level left. Format: functional, Oryctolagus cuniculus. In short, it runs like this: as §2

Assay [9] concerns Platelet. Nature of the assay: Inhibition of collagen-induced platelet aggregation in rabbit platelet assessed as aggregation at 50 uM treated 3 mins before collagen challenge by turbidimetric method. It counts as functional, Oryctolagus cuniculus. Further details: scale not given: the % may be the effect or the level left. In short, it runs like this:
as §2

Assay [10] relates to Platelet. Put plainly: Inhibition of thrombin-induced platelet aggregation in rabbit platelet assessed as aggregation at 50 uM treated 3 mins before thrombin challenge by turbidimetric method. More on the design: scale not given: the % may be the effect or the level left. It counts as functional, Oryctolagus cuniculus. In short, it runs like this: as §2

On to `Cc1c(O)cc2c(c1O)C(=O)c1ccc(O)cc1C2=O`, for which the Activity in the assay with Platelet [1] was 83%; in the assay on Platelet [2] it was “Dose-dependent effect”. In addition, the Platelet aggregation with Platelet [3] was 8.2%; in the assay on Platelet [5], 77.8%. Besides, the Percent platelet aggregation in the assay on Platelet [4] was determined as 85.5%.
As for `O=C1c2ccccc2C(=O)c2c(O)cc(O)cc21` [XANTHOPURPURIN], in the assay with Platelet [1], the Activity is on record as 85%. For the same compound, the values for the Platelet aggregation in the assay on Platelet [3] and in the assay with Platelet [5] were 3.8% and 82.6%, respectively. Moreover, the Percent platelet aggregation in the assay on Platelet [4] is reported as 86.9%.
In the same order, the values of `COC(=O)c1c(CC=C(C)C)c(O[C@@H]2O[C@H](CO)[C@@H](O)[C@H](O)[C@H]2O)c2ccccc2c1O[C@@H]1O[C@H](CO)[C@@H](O)[C@H](O)[C@H]1O` are 86.9%, 81.2%, 90.3% and 91.3%.
Turning to `COC(=O)c1c2c(c3ccccc3c1O)OC(C)(C)C=C2` [MOLLUGIN], the Activity was 0% with Platelet [1] and “Dose-dependent effect” in the assay with Platelet [6]. The Platelet aggregation in the assay with Platelet [3] worked out at 34.1%; in the assay with Platelet [5] it was 62.5%. Also, the Percent platelet aggregation in the assay on Platelet [4] stood at 90.9%.
As to `CC(=O)O[C@H]1[C@H](O)[C@@H](CO)O[C@@H](Oc2cc3c(c(O)c2C)C(=O)c2ccc(O)cc2C3=O)[C@@H]1O[C@@H]1O[C@H](C)[C@@H](O)[C@H](O)[C@@H]1O`, the Activity in the assay with Platelet [1] came to 90.6%. Moreover, the Platelet aggregation in the assay with Platelet [3] is 82.4%; in the assay with Platelet [5], 81.5%. The Percent platelet aggregation in the assay on Platelet [4] is 82.4%.
With `Cc1ccc2c(c1O)C(=O)c1ccccc1C2=O`, in the assay on Platelet [1], the Activity came out at 81.6%. Also, the Platelet aggregation with Platelet [3] is reported as 85.7%; in the assay with Platelet [5], 82.3%. Besides, in the assay on Platelet [4], the Percent platelet aggregation came out at 88.7%.
For `O=C1c2ccccc2C(=O)c2c(O)cc(O[C@@H]3O[C@H](CO)[C@@H](O)[C@H](O)[C@H]3O)cc21`, the Activity was 71.9% in the assay on Platelet [1] and “Dose-dependent effect” in the assay with Platelet [2]. The figures for the Platelet aggregation with Platelet [3] and in the assay with Platelet [5] were 0% and 65.5%, respectively. Besides, the Percent platelet aggregation in the assay with Platelet [4] was determined as 85.2%.
Consider `O=C1c2ccccc2C(=O)c2c1cc(O[C@@H]1O[C@H](CO[C@@H]3OC[C@@H](O)[C@H](O)[C@H]3O)[C@@H](O)[C@H](O)[C@H]1O)c(CO)c2O` [LUCIDIN PRIMEVOROSIDE], for which the Activity with Platelet [1] stood at 88.5%. Further, the Platelet aggregation was 83.5% with Platelet [3] and 89.1% in the assay with Platelet [5]. In the assay on Platelet [4], the Percent platelet aggregation was 92.2%.
Turning to `CC(=O)Oc1ccccc1C(=O)O` [ASPIRIN], the Activity with Platelet [7] was determined as 90.5%; in the assay with Platelet [8] it was 0%; in the assay with Platelet [9], 85.4%; with Platelet [10], 91.9%.
Consider `Cc1c(O[C@@H]2O[C@H](CO)[C@@H](O)[C@H](O)[C@H]2O[C@@H]2O[C@H](C)[C@@H](O)[C@H](O)[C@@H]2O)cc2c(c1O)C(=O)c1ccc(O)cc1C2=O`, for which, in the assay with Platelet [1], the Activity is 83.4%. Moreover, the Platelet aggregation is reported as 84% in the assay with Platelet [3] and 89.4% in the assay with Platelet [5]. Further, the Percent platelet aggregation with Platelet [4] was 87%.
